Measurements as given in ChEMBL document CHEMBL6092204, “Synthesis of pyridyl pyrimidine hedgehog signaling pathway inhibitors and their antitumor activity in human pancreatic cancer” (Eur J Med Chem, 2024).
The source made the active and inactive calls. The rule behind the calls is not given here.

Key:
[1] = Inhibition of Hh signaling pathway in mouse NIH3T3 cells incubated for 48 hrs by Gli luciferase reporter assay; type: cell-based; settings: NIH3T3, 48 h
Outline: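 Reporter cells were seeded in 96-well plates, incubated overnight, then treated for 48 h. Lysate luciferase activity was measured with a dual-luciferase system, and firefly signal was normalised to Renilla.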

BXPC-3 [2] = assay: Induction of apoptosis in human BXPC-3 cells assessed as necrotic cells at 10 uM incubated for 48 hrs by Annexin V-FITC/PI staining based flow cytometry (reference value: 0.71 %); type: functional
PANC-1 [3] = assay: Induction of apoptosis in human PANC-1 cells assessed as viable cells at 10 uM incubated for 48 hrs by Annexin V-FITC/PI staining based flow cytometry (reference value: 93.2 %); type: functional; settings: read-out: Activity
BxPC-3 [4] = assay: Antitumor activity aginst human BxPC-3 cells xenografted in BALB/c nude mouse assessed as tumor growth inhibition at 15 mg/kg, ip qd for 21 days; settings: time 21.0 day
BXPC-3 [5] = assay: Induction of apoptosis in human BXPC-3 cells assessed as late apoptotic cells at 10 uM incubated for 48 hrs by Annexin V-FITC/PI staining based flow cytometry (reference value: 6.72 %); type: functional
PANC-1 [6] = assay: Induction of apoptosis in human PANC-1 cells assessed as early apoptotic cells at 10 uM incubated for 48 hrs by Annexin V-FITC/PI staining based flow cytometry (reference value: 1.88 %); type: functional
BXPC-3 [7] = assay: Induction of apoptosis in human BXPC-3 cells assessed as viable cells at 10 uM incubated for 48 hrs by Annexin V-FITC/PI staining based flow cytometry (reference value: 91.5 %); type: functional; settings: read-out: Activity
PANC-1 [8] = assay: Induction of apoptosis in human PANC-1 cells assessed as necrotic cells at 10 uM incubated for 48 hrs by Annexin V-FITC/PI staining based flow cytometry (reference value: 2.24 %); type: functional
PANC-1 [9] = assay: Induction of apoptosis in human PANC-1 cells assessed as late apoptotic cells at 10 uM incubated for 48 hrs by Annexin V-FITC/PI staining based flow cytometry (reference value: 2.74 %); type: functional
BXPC-3 [10] = assay: Induction of apoptosis in human BXPC-3 cells assessed as early apoptotic cells at 10 uM incubated for 48 hrs by Annexin V-FITC/PI staining based flow cytometry (reference value: 1.11 %); type: functional

IC50 [1] [nM] | Compound | also measured
33.5 | O=C(Nc1ccc(N2CCOCC2)c(F)c1)c1ccc(Nc2nccc(-c3cccnc3)n2)cc1 | 
24.8 | O=C(Nc1ccc(Cl)cc1)c1ccc(Nc2nccc(-c3cccnc3)n2)cc1 | 
12.2 | CCOc1ccc(NC(=O)c2ccc(Nc3nccc(-c4cccnc4)n3)cc2)cc1 | 
14.2 | COc1ccc(NC(=O)c2ccc(Nc3nccc(-c4cccnc4)n3)cc2)cc1 | 
46.4 | Cc1ccc(NC(=O)c2ccc(Nc3nccc(-c4cccnc4)n3)cc2)cc1F | 
15.1 | CS(=O)(=O)c1ccc(C(=O)Nc2ccc(Cl)c(-c3ccccn3)c2)c(Cl)c1 [VISMODEGIB] | Activity (BXPC-3 [2]): 0.77%; viability at 10 µM (PANC-1 [3]): 91.8%; inhibition (BxPC-3 [4]): Active; Activity (BXPC-3 [5]): 7.55%; Activity (PANC-1 [6]): 2.2%; viability at 10 µM (BXPC-3 [7]): 90.6%; Activity (PANC-1 [8]): 2.68%; Activity (PANC-1 [9]): 3.3%; Activity (BXPC-3 [10]): 1.05%
5.5 | CNCc1ccc(C)c(NC(=O)c2ccc(Nc3nc(-c4ccccc4)c4ccccc4n3)cc2)c1 [BMS-833923] | 
17.3 | O=C(Nc1ccc(N2CCOCC2)cc1)c1ccc(Nc2nccc(-c3cccnc3)n2)cc1 | 
15.9 | O=C(Nc1cccc(F)c1)c1ccc(Nc2nccc(-c3cccnc3)n2)cc1 | 
25.6 | O=C(Nc1cccc(C(F)(F)F)c1)c1ccc(Nc2nccc(-c3cccnc3)n2)cc1 | 
28.1 | O=C(Nc1cccnc1)c1ccc(Nc2nccc(-c3cccnc3)n2)cc1 | 
35.3 | O=C(Nc1ccc(F)cc1)c1ccc(Nc2nccc(-c3cccnc3)n2)cc1 | 
13.8 | Cc1cccc(NC(=O)c2ccc(Nc3nccc(-c4cccnc4)n3)cc2)c1 | 
22.5 | COc1ccc(NC(=O)c2ccc(Nc3nccc(-c4cccnc4)n3)cc2)cc1OC | 
14.6 | Cc1ccccc1NC(=O)c1ccc(Nc2nccc(-c3cccnc3)n2)cc1 | 
9.1 | COc1ccccc1NC(=O)c1ccc(Nc2nccc(-c3cccnc3)n2)cc1 | 
4.5 | CN1CCN(c2ccc(NC(=O)c3ccc(Nc4nccc(-c5cccnc5)n4)cc3)cc2)CC1 | 
29.7 | COc1cc(NC(=O)c2ccc(Nc3nccc(-c4cccnc4)n3)cc2)cc(OC)c1 | 
18.6 | COc1cc(NC(=O)c2ccc(Nc3nccc(-c4cccnc4)n3)cc2)cc(OC)c1OC | 
10.3 | Cc1cc(F)cc(NC(=O)c2ccc(Nc3nccc(-c4cccnc4)n3)cc2)c1 | 
